# Measurements from different studies.
# Target: Serine/threonine-protein kinase Sgk1 (SGK1, Homo sapiens, UniProt O00141)
# One construct used (O00141 1-431): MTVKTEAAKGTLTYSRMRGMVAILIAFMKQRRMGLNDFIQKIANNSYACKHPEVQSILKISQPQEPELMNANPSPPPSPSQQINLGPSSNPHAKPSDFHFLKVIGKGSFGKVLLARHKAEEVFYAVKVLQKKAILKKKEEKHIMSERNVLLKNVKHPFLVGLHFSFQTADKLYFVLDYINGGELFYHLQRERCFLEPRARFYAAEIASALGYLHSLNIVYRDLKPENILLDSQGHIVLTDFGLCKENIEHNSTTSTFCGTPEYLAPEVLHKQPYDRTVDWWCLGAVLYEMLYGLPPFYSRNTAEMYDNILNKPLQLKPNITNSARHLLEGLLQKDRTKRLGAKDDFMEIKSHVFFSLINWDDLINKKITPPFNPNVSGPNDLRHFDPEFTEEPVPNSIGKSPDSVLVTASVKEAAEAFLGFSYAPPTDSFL
Structure (SMILES),effect on,action,method,tested at,endpoint,value
N#CC1(c2ccccn2)CCN(Cc2cc(C(=O)O)c(=O)n3ccccc23)CC1,cell-free assay,,competition with immobilised ligand,1 µM,remaining binding,87%
Nc1ncc(-c2nc(N3CCOCC3)nc(N3CCOCC3)n2)c(C(F)F)n1,binding,,competition with immobilised ligand,10 µM,remaining binding,77%
Cn1cncc1[C@@](O)(COc1ccc(C#N)cc1-c1ccc(OC(F)(F)F)cc1)c1ccc(C#N)cc1,cell-free assay,,competition with immobilised ligand,1 µM,remaining binding,100%
Cn1cc(-c2cc(F)cc(N3CCn4c(cc5c4CCCC5)C3=O)c2CO)cc(Nc2ccc(N3CCN(C4COC4)CC3)cn2)c1=O,enzyme activity,inhibitor,,0.1 µM,inhibition,13%
C#Cc1n[nH]c2c(-c3cn(C(C)c4ccccn4)c(=O)[nH]c3=O)cc(F)cc12 (stereo not drawn),enzyme activity,inhibitor,,1 µM,inhibition,0%
CC(C)(C)c1cc(C=C(C#N)C#N)cc(Br)c1O,enzyme activity,inhibitor,,0.5 µM,remaining activity,95.3%
Cn1cc(-c2cccc(N3CCc4c(sc5c4CC(C)(C)C5)C3=O)c2CO)cc(Nc2ccncn2)c1=O,enzyme activity,inhibitor,,1 µM,inhibition,-11%
O=c1[nH]c2ccccc2n1C1CCN(Cc2ccc(-c3[nH]c4cc5ncnc5cc4nc3-c3ccccc3)cc2)CC1,cell-free assay,,,0.5 µM,remaining signal,102%
COc1ncccc1-c1cnn2ccc(N3CCN(C(=O)OC(C)C)CC3)nc12,binding,,competition with immobilised ligand,1 µM,remaining binding,100%
